In one assay the target is mammalian actin (Oryctolagus cuniculus, UniProt P68135). The experiment in a line: Pyrene fluorescence actin polymerization assay. As to conditions: for inhibition at 10 µM: read-out: Inhibition of mammalian actin polymerization at 10 μM; for inhibition at 100 µM: read-out: Inhibition of mammalian actin polymerization at 100 μM; for Inhibition of mammalian actin polymerization at 10 μM: 10 μM compound. The format is biochemical. The essentials: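 Actin was 5% pyrene-labelled, held in Ca buffer G (2 mM Tris pH 8, 0.2 mM ATP). It was converted to the Mg2+ form (final 1 mM EGTA, 0.1 mM MgCl2) for 2 min at room temperature. Actin at 2.5 μM final was preincubated 1 min with compound in DMSO; latrunculin B was the positive control. Polymerisation was started with KCl 50 mM, imidazole 10 mM pH 7, MgCl2 1 mM, EGTA 1 mM. Pyrene fluorescence (ex 365/em 407 nm) was read every 15 s for 90 min, in triplicate.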

Another assay concerns T. gondii parasites. The experiment in a line: Invasion inhibition assay of T. gondii into host fibroblast cells. In kind it is cell-based, Toxoplasma gondii. The essentials: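 Type I RH strain, clone 2F, expressing E. coli β-galactosidase. Compound came from a 10 mM DMSO stock diluted in medium with 1% DMSO, which was also the vehicle control. Parasites were preincubated with compound for 20 min at room temperature. Then 5 × 10^2 parasites/well were added to confluent human foreskin fibroblasts in DMEM/10% FBS, centrifuged ~300g for 5 min, and cultured at 37°C, 5% CO2. EC50 from a variable-slope sigmoidal fit; three experiments, each in triplicate.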

The term inhibition denotes the share of the control response that was lost under treatment.

Molecules are shown by their SMILES.

In the case of `COc1ccc(CN2C(=O)SC[C@H]2C2(OC)CC(OC(=O)c3ccccc3-c3cccc4ccccc34)CCO2)cc1` (stereo partly drawn) [Compound 17, 2-Methoxy-2-((R)-3-(4-methoxybenzyl)-2-oxothiazolidin-4-yl)tetrahydro-2H-pyran-4-yl 2-(naphthalen-1-yl)benzoate], on mammalian actin, the inhibition at 10 µM was < 10% and the inhibition at 100 µM is < 10%.
In the case of `C/C1=C/C(=O)O[C@@H]2C[C@@H](CC[C@H](C)/C=C\CC1)O[C@@](O)([C@@H]1CSC(=O)N1)C2` [Latrunculin B, latrunculin B, reference compound], the “Inhibition of mammalian actin polymerization at 10 μM” value on mammalian actin (2.5 μM actin, pyrene fluorescence) was 100%; at mammalian actin (2.5 μM actin, pyrene fluorescence, listed as latrunculin B), 100%. Further, the “Inhibition of mammalian actin polymerization at 100 μM” value at mammalian actin (100 μM compound, 2.5 μM actin, pyrene fluorescence) is recorded as 100%.
For `COc1ccc(CN2C(=O)SC[C@H]2C2(OC)CC(OC(=O)c3ccccc3I)CCO2)cc1` (stereo partly shown) [Compound 14, 2-Methoxy-2-(3-(4-methoxybenzyl)-2-oxothiazolidin-4-yl)tetrahydro-2H-pyran-4-yl 2-iodobenzoate], on mammalian actin, the inhibition at 10 µM was < 10% and the inhibition at 100 µM is < 10%.
Turning to `COc1ccc(CN2C(=O)SC[C@H]2C2(OC)CC(OC(=O)C3CCCC3)CCO2)cc1` (stereo partly drawn) [Compound 11, 2-Methoxy-2-((R)-3-(4-methoxybenzyl)-2-oxothiazolidin-4-yl)tetrahydro-2H-pyran-4-yl cyclopentanecarboxylate], the “activity against T. gondii (in words)” value in the assay with T. gondii parasites was “inactive”.
Regarding `COc1ccc(CN2C(=O)SC[C@H]2C2(OC)CC(OC(=O)c3ccccc3-c3cccs3)CCO2)cc1` (stereo partly drawn) [Compound 15, 2-Methoxy-2-((R)-3-(4-methoxybenzyl)-2-oxothiazolidin-4-yl)tetrahydro-2H-pyran-4-yl 2-(thiophen-2-yl)benzoate], at mammalian actin, the inhibition at 10 µM was < 10% and the inhibition at 100 µM was < 10%.
Turning to `COc1ccc(CN2C(=O)SC[C@H]2C2(OC)CC(OC(=O)c3ccccc3C3=CCCCC3)CCO2)cc1` (stereo partly drawn) [Compound 16, 2-Methoxy-2-((R)-3-(4-methoxybenzyl)-2-oxothiazolidin-4-yl)tetrahydro-2H-pyran-4-yl 2',3',4',5'-tetrahydro-[1,1'-biphenyl]-2-carboxylate], on mammalian actin, the inhibition at 10 µM was < 10% and the inhibition at 100 µM is < 10%.
For `CCCCC(=O)OC1CCOC(OC)([C@@H]2CSC(=O)N2Cc2ccc(OC)cc2)C1` (stereo partly drawn) [Compound 10, 2-Methoxy-2-((R)-3-(4-methoxybenzyl)-2-oxothiazolidin-4-yl)tetrahydro-2H-pyran-4-yl pentanoate], the “activity against T. gondii (in words)” value in the assay with T. gondii parasites was “inactive”.

Source of the values: article PMC7224986 (Journal of medicinal chemistry, 2016).
